Data taken from ChEMBL document CHEMBL1125034, “Design and synthesis of 4H-3,1-benzoxazin-4-ones as potent alternate substrate inhibitors of human leukocyte elastase” (J Med Chem, 1990).
pKi: −log10 of the molar value.

Assays:
Neutrophil elastase = target: T1, Neutrophil elastase (Homo sapiens, UniProt P08246); experiment: Inhibition of human leukocyte elastase
T1 sequence (P08246 whole entry): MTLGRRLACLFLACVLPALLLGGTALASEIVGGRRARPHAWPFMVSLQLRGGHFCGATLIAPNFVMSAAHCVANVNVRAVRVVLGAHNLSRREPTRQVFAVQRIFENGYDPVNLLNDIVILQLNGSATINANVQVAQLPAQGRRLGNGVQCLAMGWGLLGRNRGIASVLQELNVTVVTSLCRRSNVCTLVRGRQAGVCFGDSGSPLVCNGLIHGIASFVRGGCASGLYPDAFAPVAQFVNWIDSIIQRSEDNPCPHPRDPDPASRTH

[1] = Alkaline hydrolysis rate of the compound; type: ADME
In short: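 Alkaline hydrolysis rate constants measured at several pH values at 25 °C. Loss of the long-wavelength UV chromophore (λmax typically 300-345 nm) was followed by spectrophotometer.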

Row | Compound | pKi (Neutrophil elastase) | Log kOH- [1]
1 | CCSc1nc2ccc(C)cc2c(=O)o1 | 6.77 | 1.95
2 | COc1cc2nc(C)oc(=O)c2cc1OC | 3.08 | 0.53
3 | CCNc1nc2ccccc2c(=O)o1 | 7.28 | 
4 | CCCCNc1nc2c(C)cccc2c(=O)o1 | 6.39 | 0.86
5 | CCc1cccc2nc(N)oc(=O)c12 |  | -0.08
6 | CC(C)Sc1nc2ccccc2c(=O)o1 | 8.11 | 
7 | Cc1cccc2ncoc(=O)c12 | 6.66 | 1.38
8 | CCCCCNc1nc2cccc(C)c2c(=O)o1 | 5.47 | 
9 | Cc1cccc2nc(CBr)oc(=O)c12 | 6.82 | 1.58
10 | O=c1oc(-c2ccco2)nc2ccccc12 | 5.75 | 1.94
11 | Cc1cccc2c(=O)oc(NC(C)C)nc12 | 6.23 | 0.69
12 | O=c1oc(C(F)(F)C(F)(F)C(F)(F)F)nc2ccccc12 | 7.04 | 3.27
13 | CCCCN(CCCC)c1nc2cccc(C)c2c(=O)o1 | 6.44 | 
14 | O=c1oc(Cc2ccccc2)nc2ccccc12 | 5.44 | 
15 | Cc1cccc2c(=O)oc(SCc3ccccc3)nc12 | 6.96 | 
16 | CCSc1nc2cc3ccccc3cc2c(=O)o1 | 7.14 | 2.54
17 | CN(C)c1ccc(CNc2nc3ccccc3c(=O)o2)cc1 | 5.70 | 1.81
18 | CCCc1nc2ccccc2c(=O)o1 | 5.54 | 
19 | Cc1cccc2nc(N(C(C)C)C(C)C)oc(=O)c12 | 6.40 | 
20 | CCOC(=O)CSc1nc2ccccc2c(=O)o1 | 7.14 | 2.93
21 | CCc1cccc2nc(N(C(C)C)C(C)C)oc(=O)c12 | 7.15 | 
22 | CCSc1nc2ccc(N(C)C)cc2c(=O)o1 | 6.47 | 1.76
23 | CC(C)Nc1nc2cc(N)ccc2c(=O)o1 | 6.11 | -0.46
24 | COc1cccc2nc(C)oc(=O)c12 | 4.84 | 0.83
25 | COC(=O)[C@@H](NC(=O)[C@H](C)Nc1nc2ccccc2c(=O)o1)C(C)C | 6.74 | 
26 | CCCOc1cc(CC)c2c(=O)oc(NC(C)C)nc2c1 | 7.67 | 

Row | Compound | pKi (Neutrophil elastase) | Log kOH- [1]
27 | CC(C)[C@H](NC(=O)C1CCCN1c1nc2ccccc2c(=O)o1)C(N)=O (stereo partly specified) | 6.33 | 
28 | Cc1cccc2nc(Nc3ccccc3)oc(=O)c12 | 6.96 | 
29 | CCCCNc1nc2cccc(C)c2c(=O)o1 |  | 0.41
30 | CCOc1nc2c(C)ccc(C)c2c(=O)o1 | 10.02 | 
31 | O=c1oc(SCc2ccccc2)nc2cc3ccccc3cc12 | 6.59 | 
32 | C[C@H](NC(=O)[C@@H]1CCCN1c1nc2ccccc2c(=O)o1)C(N)=O | 6.63 | 
33 | COC(=O)[C@@H](CC(C)C)NC(=O)[C@@H](CC(C)C)Nc1nc2cc(C)cc(C)c2c(=O)o1 | 6.99 | 
34 | CCN(CC)c1nc2ccccc2c(=O)o1 | 6.43 | 
35 | CCOC(=O)C(Cc1ccccc1)Nc1nc2ccccc2c(=O)o1 (stereo unspecified) | 5.92 | 
36 | CCc1cccc2nc(NC(C)C)oc(=O)c12 |  | 0.31
37 | CCN(CC)c1nc2c(C)ccc(C)c2c(=O)o1 | 6.98 | 
38 | CCSc1nc2cccc(CC)c2c(=O)o1 |  | 1.37
39 | COc1cc2nc(SC/C=C/c3ccccc3)oc(=O)c2cc1OC | 5.16 | 
40 | COC(=O)[C@H](CC(C)C)NC(=O)[C@H](CC(C)C)Nc1nc2cc(C)cc(C)c2c(=O)o1 | 7.40 | 
41 | Cc1cccc2nc(NC3CCCC3)oc(=O)c12 | 6.70 | 
42 | CCC(C)(C)Nc1nc2ccccc2c(=O)o1 | 6.81 | 
43 | CCOc1nc2cc(OC)cc(C)c2c(=O)o1 | 9.40 | 
44 | Cc1cccc2nc(N)oc(=O)c12 |  | -0.05
45 | COc1nc2cccc(C)c2c(=O)o1 | 8.00 | 
46 | CCCCN(CCCC)c1nc2cccc(CC)c2c(=O)o1 | 6.75 | 
47 | COc1cc2nc(SCc3c[nH]c4ccccc34)oc(=O)c2cc1OC | 4.89 | 
48 | CNc1nc2c(C)cccc2c(=O)o1 | 4.01 | 
49 | Nc1nc2ccccc2c(=O)o1 |  | 0.53
50 | O=c1oc(C(F)(F)C(F)(F)F)nc2ccccc12 | 6.96 | 
51 | Cc1cccc2nc(NCCC(C)C)oc(=O)c12 | 5.81 | 
52 | Cc1cccc2nc(NCC(C)(C)C)oc(=O)c12 | 6.62 | 
